From ChEMBL document CHEMBL1121715, “New antiarrhythmic agents. 4. 1'-(Aminoalkyl)-1,2,3,4-tetrahydronaphthalene-1-spiro-3'-pyrrolidine-2',5'-dione derivatives” (J Med Chem, 1981)

Experiments:
[1] = Percentage toxicity measured as death of mice.; assay type: organism-based; design: concentration or dose not given beside the values; settings: mouse, in vivo; read-out: Death
Mus musculus [2] = test: Protection against chloroform induced arrhythmias in mice after subcutaneous administration at 100 mg/kg dose.; assay type: functional
Procedure, shortened: (§1)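 Groups of 10 unanesthetized mice got sc injection of drug in 0.9% saline. After 20 min observation they were placed one by one in chloroform-vapor-saturated air. When breathing stopped, the thorax was opened and the heart inspected by eye; coordinated ventricular contractions counted as protected.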

Mus musculus [3] = species: Mus musculus; test: Percentage toxicity measured as convulsions.; assay type: organism-based; settings: in vivo
Procedure, shortened: (§2)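 Mice (groups of 10) were dosed sc with drug in 0.9% saline and watched for 20 min for overt toxicity (ataxia, convulsions, loss of righting reflex, death) before chloroform exposure.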

Mus musculus [4] = species: Mus musculus; test: Percentage toxicity measured as loss of righting reflex.; assay type: organism-based; settings: in vivo; procedure, shortened: as §2
Mus musculus [5] = species: Mus musculus; test: Percentage toxicity measured as ataxia.; assay type: organism-based; settings: in vivo; procedure, shortened: as §2
Mus musculus [6] = test: Protection against chloroform induced arrhythmias was measured in mice after sc administration at given dose.; assay type: functional; procedure, shortened: as §1
Mus musculus [7] = test: Protection against chloroform induced arrhythmias was measured in mice after sc administration at given dose; assay type: functional; procedure, shortened: as §1
Mus musculus [8] = test: Ataxia was measured in mice after sc administration at given dose; assay type: functional
Procedure, shortened: (§3)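 Mice in groups of 10 received drug sc in 0.9% saline and were watched 20 min for overt toxicity before chloroform exposure. At least three doses were given.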

Mus musculus [9] = test: Ataxia was measured in mice after sc administration at given dose.; assay type: functional; procedure, shortened: as §3
Canis familiaris [10] = test: MABP value was measured in anesthetized dog at 0.32+/-0.11 dose.; assay type: functional, Canis lupus familiaris
Canis familiaris [11] = test: Ventricular rate was measured in anesthetized dog at 0.32+/-0.11 dose; assay type: functional, Canis lupus familiaris, Heart; settings: in the assay text read “unanesthetized” for “anesthetized”
Procedure, shortened: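 Adult female dogs (6.7–14.5 kg) had ventricular arrhythmias from two-stage ligation of the left anterior descending coronary artery the day before. Ventricular rate (bpm) was read at maximal antiarrhythmic effect against cumulative dose.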

Canis familiaris [12] = test: % ectopic beats was measured in unanesthetized dog at 0.32+/-0.11 dose; 2+/-2
Canis familiaris [13] = species: Canis familiaris; test: The dose at which toxicity was measured.; assay type: organism-based, Canis lupus familiaris; settings: dog, in vivo
Procedure, shortened: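 Adult female dogs (6.7–14.5 kg) had two-stage ligation of the left anterior descending coronary artery the day before testing. After control ventricular rate, % ectopic beats and mean arterial pressure were recorded, the drug (HCl salt, isotonic solution) was infused iv without anesthesia at 0.1, 0.5 or 1.0 (mg/kg)/min, mostly 0.5. Infusion continued until the arrhythmia was abolished or cardiovascular/CNS toxicity appeared. Cumulative dose is given in mmol/kg; toxicity included convulsion and P-R prolongation ≥25%.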

[14] = Mus musculus, sc, read-out: ED50

| Structure (SMILES) | mortality [1] [%] | Protection (Mus musculus [2]) [%] | Convulsion (Mus musculus [3]) [%] | Loss of righting reflex (Mus musculus [4]) [%] | Ataxia (Mus musculus [5]) [%] | Protection (Mus musculus [2]; 100 mg/kg) [%] | ED50 (Mus musculus [6]; [14]) [µmol/kg] | ED50 (Mus musculus [7]) [µmol/kg] | ED50 (Mus musculus [8]) [µmol/kg] | ED50 (Mus musculus [6]) [µmol/kg] | ED50 (Mus musculus [9]) [µmol/kg] | MABP (Canis familiaris [10]) [mmHg] | Ventricular rate (Canis familiaris [11]) [beats min-1] | Ectopic beats (Canis familiaris [12]) [%] | Cumulative dose (Canis familiaris [13]) |
| --- | --- | --- | --- | --- | --- | --- | --- | --- | --- | --- | --- | --- | --- | --- | --- |
| CN(CCO)CCCCN1C(=O)CC2(CCCc3ccccc32)C1=O (stereo not drawn) | 0 | 10 | 0 | 0 | 0 |  |  |  |  |  |  |  |  |  |  |
| O=C1NC(=O)C(C2CCc3ccccc3C2)N1 (stereo not drawn) | 0 | 20 | 0 | 0 | 0 |  |  |  |  |  |  |  |  |  |  |
| CCN(CC)CCCCCN1C(=O)CC2(CCCc3ccccc32)C1=O (racemic) | 0 |  | 0 | 0 | 0 | 80 | 240 |  |  |  |  |  |  |  |  |
| CCN(CC)CCCCN1C(=O)CC2(CCCc3ccccc32)C1=O (stereo not drawn) | 0 | 90 | 0 | 0 | 100 |  |  | 180 | 180 |  |  |  |  |  |  |
| CCN(CC)C(C)CCN1C(=O)CC2(CCCc3ccc(O)cc32)C1=O (stereo not drawn) | 20 | 80 | 100 | 100 | 100 |  |  | 80 | 80 |  |  |  |  |  |  |
| CCN(CC)CCCN1C(=O)CC2(CCCc3ccccc32)C1=O (stereo not drawn) | 0 | 80 | 0 | 0 | 100 |  |  | 200 | 190 |  |  |  |  |  |  |
| CCN(CC)CCCN1C(=O)CC2(CCCc3cc(OC)ccc32)C1=O (stereo not drawn) | 0 | 40 |  | 0 | 100 |  |  |  |  |  |  |  |  |  |  |
| CN(CCO)CCN1C(=O)CC2(CCCc3ccccc32)C1=O (stereo not drawn) | 0 | 30 | 0 | 0 | 0 |  |  |  |  |  |  |  |  |  |  |
| CCN(CC)CCCCCN1C(=O)CC2(CCCc3ccccc32)C1=O (single isomer, unassigned; (-)) |  |  | 30 |  | 100 | 90 |  |  |  | 160 |  |  |  |  |  |
| CN(CCO)CCN1C(=O)CC2(CCc3ccccc3C2)C1=O (stereo not drawn) | 0 | 30 | 40 | 0 | 100 |  |  |  |  |  |  |  |  |  |  |
| CCCC1(c2ccccc2)CC(=O)N(CCN(C)C)C1=O (stereo not drawn) | 0 | 40 | 0 | 0 | 100 |  | 390 |  |  |  | 270 |  |  |  |  |
| COc1ccc2c(c1)CCCC21CC(=O)N(CCN(C)C)C1=O (stereo not drawn) | 0 | 20 | 0 | 0 | 100 |  |  |  |  |  |  |  |  |  |  |
| Cc1cccc(C)c1NC(=O)C(C)N (stereo not drawn) [TOCAINIDE] | 0 | 20 | 0 | 0 | 10 |  | 1300 |  |  |  | 760 | 108 | 148 | 2 | 0.3 |
| CCN(CC)C(C)CCN1C(=O)CC2(CCCc3ccccc32)C1=O (stereo not drawn) | 0 | 40 | 0 | 0 | 100 |  |  |  |  |  |  |  |  |  |  |
| NCCCCCN1C(=O)CC2(CCCc3ccccc32)C1=O (stereo not drawn) | 0 | 20 | 0 | 0 | 0 |  |  |  |  |  |  |  |  |  |  |
| CCN(CC)C(C)CCN1C(=O)CC2(CCCc3cc(OC)ccc32)C1=O (stereo not drawn) | 0 | 0 | 0 | 0 | 60 |  |  |  |  |  |  |  |  |  |  |
| O=C1CC2(CCCc3ccccc32)C(=O)N1CCCN1CCOCC1 (stereo not drawn) | 0 | 20 | 0 | 0 | 100 |  |  |  |  |  |  |  |  |  |  |
| COc1ccc2c(c1)CCCC21CC(=O)N(CCCN(C)C)C1=O (stereo not drawn) | 0 | 0 | 0 | 0 | 100 |  |  |  |  |  |  |  |  |  |  |
| CCN(CC)CCCN1C(=O)CC2(CCCc3ccc(Cl)cc32)C1=O (stereo not drawn) | 0 | 90 | 0 | 0 | 100 |  |  | 160 | 110 |  |  |  |  |  |  |
| CCN(CC)C(C)CN1C(=O)CC2(CCCc3ccc(O)cc32)C1=O (stereo not drawn) | 0 | 60 | 0 | 0 | 50 |  |  |  |  |  |  |  |  |  |  |
| CN(CCO)CCCN1C(=O)CC2(CCCc3ccccc32)C1=O (stereo not drawn) | 0 | 30 | 0 | 0 | 0 |  |  | 560 | 760 |  |  |  |  |  |  |
| CCN(CC)CCCN1C(=O)CC2(CCCc3ccc(C)cc32)C1=O (stereo not drawn) | 0 | 70 | 0 | 0 | 0 |  |  | 210 |  |  |  |  |  |  |  |
| COCCN(C)CCCN1C(=O)CC2(CCCc3ccccc32)C1=O (stereo not drawn) | 0 | 30 | 100 | 100 | 100 |  |  |  |  |  |  |  |  |  |  |
| CCN(CC)CCCCN1C(=O)CC2(CCCc3cc(O)ccc32)C1=O (stereo not drawn) | 0 | 70 | 0 | 0 | 0 |  | 260 |  |  |  |  |  |  |  |  |
| CCN(CC)CCCCCN1C(=O)CC2(CCCc3ccccc32)C1=O (single isomer, unassigned; (+)) |  |  |  |  |  | 50 |  |  |  | 210 |  |  |  |  |  |
| CCN(CC)CCCN1C(=O)CC2(CCCc3ccc(OC(C)C)cc32)C1=O (stereo not drawn) | 0 | 90 | 100 | 0 | 100 |  |  | 140 | 110 |  |  |  |  |  |  |
| CCN(CC)CCCN1C(=O)CC(c2ccccc2)C1=O (stereo not drawn) | 0 | 30 | 0 | 0 | 0 |  |  |  |  |  |  |  |  |  |  |
| CCN(CC)C(C)CN1C(=O)CC2(CCCc3ccccc32)C1=O (stereo not drawn) | 0 | 50 | 100 | 0 | 100 |  |  |  |  |  |  |  |  |  |  |
